Screens deposited in PubChem by several laboratories.
Shown is part of a subset that was picked to be rich in hits.
Calb FLC = affects C. albicans growth with fluconazole; C. albicans CaCi-2 (fluconazole-resistant clinical isolate) + fluconazole, Alamar Blue growth, 48 h; growth inhibition, % (no concentration beside the values); 300,000 tested, 0.57% active; AID 1979;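 active = growth inhibition above about 58% in most replicates, limit read from the data, passing the limit was not always enough; inconclusive = exactly half the replicates above a set limit; inactive = most replicates below a set limit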;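 also: all wells also contain fluconazole at 8 µg/ml as a sub-toxic cotreatment; 0% = median of DMSO wells and 100% = median of geldanamycin control wells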
NALP1 yeast inh = inhibitors of NALP1 inflammasome in yeast; S. cerevisiae NALP1/ASC/caspase-1 growth, X-gal OD620, 72 h; inhibition, % at 10 µM; 280,000 tested, 0.61% active; in the data active = inhibition mostly above about 24%, no sharp cut-off; inactive = mostly below about 32%
T cruzi repl = blocks replication of Trypanosoma cruzi; AID 1885; inhibition, % (concentration not given with the values); T. cruzi beta-gal in NIH3T3, luminescence, 90 h; 300,000 tested, 1.4% active;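 active = mean inhibition across valid replicates above about 55%, limit read from the data; inconclusive = mean below that limit but half or more replicates reach it; inactive = mean below it, under half of replicates reach it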;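 also: signal also drops with host cell toxicity which is not excluded here; 0% = plate median of DMSO wells and 100% = zero luminescence signal; higher percent means less beta-gal luminescence so fewer parasites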
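System: mouse NIH/3T3 fibroblasts infected with β-gal-expressing T. cruzi Tulahuen C4 / Input: NIH/3T3 cells, 5,000 per well / Buffer or medium: Low-serum DMEM with 2% FBS / Probe or stimulus: 5000 reporter trypomastigotes per well / Schedule: ≥90 h infection period, 3 h prior cell attachment / Measured by: GalScreen luminescence, 60 min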
L major viab = reduces viability of Leishmania major promastigotes | 200,000 tested, 9% active | resazurin fluorescence viability | AID 1063 | inhibition, % at 10 µM; in the data active = inhibition above about 50%;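 also: promastigotes grown with compound for 44 hours at 28 °C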
PolyA inhibitor = yeast polyadenylation inhibition. 300,000 tested, 0.02% active. AID 1875. S. cerevisiae SKY197-pL101 polyadenylation reporter, beta-gal luminescence; efflux-impaired pdr1/pdr3 knockout yeast; score 100 = 6 SD above DMSO. activity score, % at 12 µM;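 active = lowest replicate activity score at least 50, where 100 means six control SD above control mean; inconclusive = lowest score under 50 but half or more replicates reach 50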;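 also: yeast exposed to compound for 9 h at 30 °C; higher score means more reporter readthrough which indicates perturbed polyadenylation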
NALP3 yeast inh = inhibitors of NALP3 inflammasome in yeast. 330,000 tested, 0.39% active. inhibition, % at 10 µM. Yeast reconstituted NLRP3/ASC/caspase-1, beta-gal luminescence, 24 h;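 active = inhibition of 50% or more; inactive = inhibition below 50%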;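 also: plate controls were induced DMSO wells for no effect and uninduced yeast grown without galactose for full effect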
Numbers without * were called inactive; u = inconclusive; x = not tested or not shown.

SMILES	Calb FLC	NALP1 yeast inh	T cruzi repl	L major viab	PolyA inhibitor	NALP3 yeast inh
CCNC(=O)/C=C1\NC(C)(C)Cc2c1ccc1ccccc21	11	9	10	100*	-5	32
COc1cc(-c2nc(-c3ccc4c(c3)-c3ccccc3S4(=O)=O)c(-c3ccccc3)[nH]2)cc(OC)c1OC	-5	5	59*	99*	5	24
Clc1ccc(-c2csc(N3CCCCCC3)n2)cc1	-6	-18	0	x	-18	4
Cc1ccc2oc(=O)cc(CN3CCN(C/C=C/c4ccccc4)CC3)c2c1	2	8	57*	x	-4	9
Clc1ccc(CN2C3=NCCCN3c3ccccc32)cc1Cl	31	13	25	51*	-1	22
CN1CCN(C2=Cc3ccccc3Sc3cc(F)ccc32)CC1	-3	-35	25	100*	-4	-4
CCOc1ccc(-n2c(SCc3nc(-c4ccc(C)cc4)no3)nnc2-c2ccncc2)cc1	15	14	58*	41	2	9
O=C(NCCC1=CCCCC1)C(=O)NCC1OCCCN1S(=O)(=O)c1ccc(F)cc1 (configuration not stated)	3	-12	-21	96*	1	1
CC(=O)Oc1ccc2c(C)cc(=O)oc2c1	-2	2	-15	-5	10	15
Cc1cccc(NC(=S)Nc2ccc(N3CCOCC3)cc2)c1C	-1	22	51	7	0	-7
O=C(Nc1ccc2nc(-c3cccs3)c(-c3cccs3)nc2c1)NC1CC1	35	-11	37	64*	-10	-17
COc1ccc(-c2cc(C(F)(F)F)nc(N3CCN(C)CC3)n2)cc1OC	-21	2	31	85*	7	7
O=C(Nc1ccc2c(c1)N(Cc1ccccc1)C(=O)c1ccccc1S2)NC1CC1	10	-7	9	92*	1	-1
CCCC(=O)NC(=S)Nc1cccc(NC(=O)c2ccccc2)c1	2	13	4	46	-5	18
COc1cc(/C=N/NC(=S)N/N=C/c2cc(OC)c(OC)c(OC)c2)cc(OC)c1OC	-8	24	5	55*	12	5
CCCCN(C)CCCNC(=O)c1ccc(N2CCCC2=O)cc1	-5	14	33	51*	-12	-9
CCN(Cc1ccncc1)C(=O)c1cccc(S(=O)(=O)N2CCCCC2)c1	x	x	x	x	x	11
Cc1cc2[nH]c(=O)c(=O)[nH]c2cc1S(=O)(=O)NCc1ccc(Cl)cc1	-8	6	-11	x	15	3
CCOC(=O)Cc1csc(NC(=O)NC2(C(F)(F)F)Oc3ccc(Cl)cc3O2)n1 (configuration not stated)	-2	-6	-8	53*	3	2
OCCN(Cc1nc(-c2ccc3c(c2)OCO3)no1)Cc1cccs1	-7	-2	-7	-3	15	30
CC(C)(C)NC(=O)c1cccc(NC(=O)CSc2ccc(Cl)cc2)c1	-2	30	1	91*	20	-4
O=C(c1c[nH]c(C(=O)C(Cl)(Cl)Cl)c1)c1ccc(F)cc1F	1	-6	1	x	9	0
Cc1ccc(NCc2ccc(O)c3ncccc23)cc1C	65*	-24	19	9	1	-59
CN(c1ccc(C(=O)Nc2ccc(Cl)cn2)cc1)S(=O)(=O)c1ccccc1	46	8	24	5	-19	35
COc1ccc(Cc2nnc(SCC(=O)Nc3ccccc3C#N)o2)cc1	-3	-1	-17	x	-13	2
SMILES	Calb FLC	NALP1 yeast inh	T cruzi repl	L major viab	PolyA inhibitor	NALP3 yeast inh
N#CC1(NC(=O)CN2C(=O)c3ccccc3C2=O)CCCCC1	x	x	x	x	x	12
COc1ccccc1N(C)S(=O)(=O)c1ccc(C(=O)NCc2ccc3c(c2)OCO3)cc1	1	6	22	99*	-4	15
CCCN(CCC)C(=O)CC(c1ccccc1)c1cc(C)ccc1O (configuration not stated)	50	27	17	14	-8	5
O=C(O)CCC(=O)Nc1ccc(N=Nc2ccccc2)cc1	-6	3	-14	-7	12	x
Cc1ccc(NC(=O)CN(C)C(=O)c2cc(-c3cccs3)nn2-c2ccccc2)cc1	x	x	x	x	x	23
CC1(C)Cc2c(sc(NC(=O)C(=O)N3CCCC3)c2C#N)CO1	0	8	2	x	-3	2
O=C1c2cccc3c([N+](=O)[O-])ccc(c23)C(=O)N1c1ccc(Cl)cn1	1	6	31	100*	-90	-8
CC(C)N1CC2=C(C1=O)C(c1ccc(O)cc1)NC(=O)N2C (configuration not stated)	-5	-1	0	-2	20	-8
